Screening data: PubChem BioAssay, several laboratories
In the library only some 2.2% were active in any assay of this set; here they are far more common.
miR122 inh: miR-122 Renilla sensor signal increase in Huh7, primary screen, miR-122 inhibitor project, cell-based, single point, plate reader; hit rate 0.3% among 340,000; Huh7 miR-122 Renilla luciferase sensor, 48 h; neutral wells = 0, positive control = 100; AID 602342, 2012; activation (reporter increase), % at 12.5 µM;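 active means mean replicate activation score at least 90 and every replicate individually at or above 90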;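 further: higher luciferase means less miR-122 activity so hits act as miR-122 inhibitors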
NR2E3 ag-1: NR2E3 agonists in two-hybrid cells, primary screen, cell-based, luminescence, CHO-S, Gal4-NCOR/VP16-NR2E3; Photoreceptor-specific nuclear receptor (Homo sapiens), Q9Y5X4; luciferase; inhibition of corepressor binding, % at 3.98 µM; hit rate 0.35% among 360,000;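 active means inhibition above the mean of all tested compounds plus 3 SD, cut at about 70% in these data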;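 further: 0% = DMSO with NR2E3 transfected cells and 100% = cells lacking NR2E3 construct; higher means lower luciferase signal from less NR2E3 corepressor binding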
Target sequence (Q9Y5X4 whole entry, looked up, the tested form may be a part): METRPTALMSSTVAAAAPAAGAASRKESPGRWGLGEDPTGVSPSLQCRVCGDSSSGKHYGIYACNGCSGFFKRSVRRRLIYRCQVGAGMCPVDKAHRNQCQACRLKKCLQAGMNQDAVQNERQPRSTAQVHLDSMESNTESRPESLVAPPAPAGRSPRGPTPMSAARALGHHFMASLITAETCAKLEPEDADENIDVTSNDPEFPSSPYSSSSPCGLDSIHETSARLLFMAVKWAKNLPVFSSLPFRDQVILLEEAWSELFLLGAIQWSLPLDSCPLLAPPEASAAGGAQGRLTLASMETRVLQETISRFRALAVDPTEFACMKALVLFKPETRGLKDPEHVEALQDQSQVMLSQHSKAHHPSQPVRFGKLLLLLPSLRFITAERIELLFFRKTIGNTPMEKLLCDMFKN
FGF22 binding: binders of human FGF22 protein, primary screen, FGF22 synaptogenesis inhibitor project, biophysical, thermal shift, single point; AID 651658, 2012; Fibroblast growth factor 22 (Homo sapiens), Q9HCT0; recombinant FGF22 thermal shift, SYPRO orange fluorescence; percent of sucrose octasulfate shift, DMSO zero; hit rate 1.5% among 340,000; activity (Tm shift, normalised), % at 9.99 µM;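 active means mean Tm shift, scaled 0 neutral to 100 positive control, at about 1.3% or above, every replicate too, limit read from the data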
Target sequence (Q9HCT0 whole entry, looked up): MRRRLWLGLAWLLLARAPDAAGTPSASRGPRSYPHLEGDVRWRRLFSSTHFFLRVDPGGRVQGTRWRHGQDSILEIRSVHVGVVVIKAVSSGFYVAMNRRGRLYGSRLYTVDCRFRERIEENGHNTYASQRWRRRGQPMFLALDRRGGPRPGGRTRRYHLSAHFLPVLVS
NR2E3 ag-2: inhibitors of NR2E3-RetCOR corepressor binding, primary screen, NR2E3 agonist project, biochemical, TR-FRET, GST-NR2E3, biotin-RetCOR; Photoreceptor-specific nuclear receptor (Homo sapiens), Q9Y5X4; 1536-well; inhibition of corepressor binding, % at 4.78 µM; hit rate 0.12% among 320,000; AID 2300, 2010;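 active means percent inhibition above the cutoff of mean plus 3 SD of all tested compounds, set per screening campaign, cut at about 20% in these data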;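 further: 0% = DMSO wells and 100% = biotin wells as full block of FRET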
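Test system – NR2E3–RetCOR corepressor complex · Quantity – NR2E3 fusion 1.35 nM · Buffer or medium – Tris pH 7.5 · Incubation – Compound–protein incubation for 5 h at 4 °C · Technique – TR-FRET, Eu(K)-anti-GST donor, streptavidin-D2 acceptor, ex 340, em 617/671 nm · Evaluation – percent inhibition of 671/617 nm emission ratio versus biotin and DMSO controls · Plate – 1536-well format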
697 NFkB inh: inhibitors of PMA/ionomycin-induced NF-kB reporter, 697 cells, primary screen, B-cell NF-kB inhibitor project, cell-based, luminescence, uHTS | hit rate 0.33% among 330,000 | 697 B-cell NF-kB luciferase reporter, 16 h | inhibition, % at 4 µM; in the data active means inhibition above about 35%
Jurkat NFkB inh: inhibitors of induced NF-kB luciferase reporter, primary screen, TCR NF-kB activation inhibitor project, cell-based, luminescence, uHTS; hit rate 0.53% among 330,000; inhibition, % at 4 µM; Jurkat, PMA/ionomycin-induced NF-kB luciferase reporter; in the data active means inhibition above about 50%
Jurkat NFkB conf: PMA/ionomycin-induced NF-kB reporter inhibitors, Jurkat retest, confirmation, T-cell NF-kB inhibitor project, cell-based, luminescence, single concentration; shares compounds with Jurkat NFkB inh; Jurkat NF-kB luciferase, 16 h; inhibition, % at 4 µM; hit rate 27% among 2,700; AID 435020, 2010;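 active means inhibition reaching about 45% at 4 µM in either replicate, limit read from the data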;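 further: plate controls were PMA/ionomycin stimulated DMSO wells for no effect and unstimulated DMSO wells for full effect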
* = called active by the depositor; . = not tested or not shown; [ ] = remark or other dose.

SMILES	miR122 inh	NR2E3 ag-1	FGF22 binding	NR2E3 ag-2	697 NFkB inh	Jurkat NFkB inh	Jurkat NFkB conf
O=C(Nc1ccc(Br)cc1)c1cc(-c2ccncc2)nc2ccccc12	8.6	-24.3	-0.2	.	-31.7	57.2*	27.6
O=C(Nc1ccc2c(c1)[C@H]1C[C@@H](CC(=O)N3CCOCC3)O[C@H](CO)[C@H]1O2)C1CCOCC1	2.7[16.7 µM]	.	0.5	.	.	.	.
Cc1ccc(S(=O)(=O)NCC[C@H]2CC[C@@H](NC(=O)Nc3ccccc3F)[C@H](CO)O2)cc1	.	.	0.4	.	.	.	.
C[C@@H]1CN([C@@H](C)CO)S(=O)(=O)c2ccc(C#CCN(C)C)cc2O[C@@H]1CN(C)Cc1ccccn1	12.2[16.7 µM]	.	.	.	.	.	.
CO[C@@H]1CN(C)C(=O)c2cc(NS(C)(=O)=O)ccc2OC[C@@H](C)N(CC2CC2)C[C@H]1C	.	.	0.1	.	.	.	.
COC(=O)CSc1nc(-c2cccs2)ccc1C#N	0.3	-141.7	0.0	0.3	-84.9	-152.6	-96.7
Cc1ccc(N/C=C/c2onc(C)c2[N+](=O)[O-])cc1	-2.9	-109.3	-0.1	-3.3	-243.3	-221.1	7.9
COc1ccc(OC)c(Nc2cc(C)nc3ccccc23)c1	-28.2	-18.4	.	4.7	-37.4	66.8*	9.6
O=C(O)C[C@H]1C[C@@H]2c3cc(NC(=O)C4CCOCC4)ccc3O[C@@H]2[C@@H](CO)O1	-2.4[16.7 µM]	.	-0.2	.	.	.	.
O=C(C[C@@H]1C[C@@H]2c3cc(NC(=O)c4cccnc4)ccc3O[C@@H]2[C@@H](CO)O1)NCc1ccc(Oc2ccccc2)cc1	17.8[16.7 µM]	.	-0.1	.	.	.	.
O=C(Nc1ccc(N2CCCCC2)cc1)c1ccc(F)cc1	-0.4	-137.2	.	0.6	-158.4	-167.3	-82.8
Cc1csc2sc(-c3ccnc(SCC(=O)NCc4ccccc4)n3)c(C)c12	4.3	11.5	0.3	3.1	-41.9	69.4*	42.3
COc1ccc(OC)c(-c2nnc3n2N=C(c2ccc(OC)c(OC4CCCC4)c2)CS3)c1	.	15.1	-0.5	.	10.7	78.8*	62.8*
C[C@H](CO)N1C[C@H](C)[C@@H](CN(C)C(=O)Nc2ccc(C(F)(F)F)cc2)Oc2cc(-c3ccncc3)ccc2S1(=O)=O	42.5[16.7 µM]	.	0.0	.	.	.	.
FC(F)(F)c1nnc2c(Sc3ccc(Cl)cc3)nc3ccccc3n12	.	4.0	.	2.0	8.3	74.2*	4.5
CCOC(=O)c1c(NC(=O)N/N=C/c2ccc(O)c(OC)c2)sc(C(C)=O)c1C	.	.	.	-1.2	-197.6	58.0*	32.7
CN1C(=O)c2cc(NC(=O)c3cccs3)ccc2OC[C@H]2O[C@H](CC(=O)NCC3CC3)CC[C@@H]21	-8.3[16.7 µM]	.	-0.3	.	.	.	.
CCc1sc(C(=O)N2CCc3ccccc32)cc1C	.	-104.4	0.4	-1.4	-166.9	-192.1	-102.5
O=C(Cc1ccccc1)N/N=C/c1cc(Br)cc(Br)c1O	.	-7.6	-0.1	1.1	13.0	-9.7	.
Cn1c(/C=N/Nc2nc3ccccc3[nH]2)nc2ccccc21	.	-123.2	0.6	-5.3	-238.9	-170.6	-105.1
CC(C)[C@H](NC(N)=O)C(=O)NCCc1ccc(Cl)cc1Cl	.	-6.9	42.2	0.2	9.0	-7.1	.
Cc1ccc(C)c(S(=O)(=O)N2CCN(C(=O)Cc3ccccc3)CC2)c1	-2.7	-23.4	0.1	1.5	10.1	-10.9	.
O=C(NCc1ccc(Cl)cc1)c1cc([N+](=O)[O-])ccc1Cl	.	-3.1	43.0*	-3.3	15.3	60.2*	11.6
C[C@@H]1CN([C@@H](C)CO)S(=O)(=O)c2ccc(C3=CCCCC3)cc2O[C@@H]1CN(C)C(=O)c1ccc(F)cc1	-11.1[16.7 µM]	.	0.0	.	.	.	.
COc1ccc(N2CC(C(=O)Nc3ccccc3N3CCCC3)CC2=O)c(OC)c1 (stereo not given)	.	-15.6	-0.2	-1.9	-7.9	57.9*	12.6
SMILES	miR122 inh	NR2E3 ag-1	FGF22 binding	NR2E3 ag-2	697 NFkB inh	Jurkat NFkB inh	Jurkat NFkB conf
O=C(Cc1ccccc1)NCc1ccc(-n2cccc2)cc1	.	-60.2	0.0	2.3	-36.4	53.9*	13.8
Cc1ccc(S(=O)(=O)N2[C@@H](c3ccc(F)cc3)C(C(=O)O)=CC[C@H]2c2cccc(Cl)c2)cc1	.	-9.3	0.1	-0.2	8.7	5.8	.
C[C@H](NC(=O)C[C@H]1C[C@H]2c3cc(NC(=O)c4cccnc4)ccc3O[C@H]2[C@H](CO)O1)c1ccccc1	4.6[16.7 µM]	.	-0.3	.	.	.	.
C[C@H]1CN([C@@H](C)CO)C(=O)c2cccc(NC(=O)Nc3ccc4c(c3)OCO4)c2O[C@H]1CN(C)Cc1ccc(Oc2ccccc2)cc1	-17.6[16.7 µM]	.	-0.5	.	.	.	.
CC(C)(C)c1cc(NC(=O)c2cccs2)no1	.	-169.8	-0.1	1.7	-189.3	-158.1	-80.5
CO[C@@H]1CN(C)C(=O)c2ccc(NC(C)=O)cc2OC[C@@H](C)N(Cc2cccc(F)c2)C[C@H]1C	-3.0[16.7 µM]	.	-0.4	.	.	.	.
Nc1ccccc1-c1nnc(-c2ccc(-c3ccccc3)cc2)o1	0.3	-56.4	.	4.6	-175.0	-154.2	-73.7
COc1cc(C(=O)Nc2ccncc2)c([N+](=O)[O-])cc1OC	.	4.2	-0.1	5.8	3.2	-12.6	.
COc1ccc(-n2nnnc2/C=C\Nc2ccccc2C(=O)c2ccccc2)cc1	11.9	-15.8	.	-2.8	-26.5	53.3*	8.9
COc1ccc(N(C(=O)c2ccncc2)S(=O)(=O)c2ccccc2)cc1	-7.1	-0.2	0.2	2.0	4.4	8.4	.
Cc1ccc(CNC(=O)COc2ccc(C)nc2[N+](=O)[O-])cc1	6.9	-9.2	0.1	-1.1	-29.2	87.1*	0.3
CNC[C@H]1Oc2cc(C#Cc3ccc(F)cc3)ccc2S(=O)(=O)N([C@@H](C)CO)C[C@H]1C	2.0[16.7 µM]	.	0.1	.	.	.	.
Cc1ccsc1/C=N/NC(=O)c1cc(-c2ccncc2)nc2ccccc12	.	-19.6	-0.2	-0.9	23.6	58.2*	55.5*
CCN1CCN(Cc2oc(CO)cc(=O)c2O)CC1	-6.3	7.6	.	-0.9	23.8	-4.2	.
O=C(N/N=C/c1ccc2c(c1)OCO2)c1cc(-c2ccncc2)nc2ccccc12	.	-21.7	.	0.2	-36.3	57.3*	2.7
Cc1[nH]n(-c2ccccc2)c(=O)c1/C=N/Nc1nncc(-c2ccccc2)n1	-8.9	-57.9	0.3	-2.4	-17.0	55.1*	40.0
Cc1ccc(COc2ccc(C)nc2[N+](=O)[O-])cc1	-3.7	-98.5	-0.2	1.3	-154.7	-151.2	-84.8
COc1ccc(CN(C)C[C@@H]2Oc3ccc(NC(=O)C4CC4)cc3C(=O)N([C@H](C)CO)C[C@H]2C)cc1	58.4[16.7 µM]	.	-0.1	.	.	.	.
